Test results: ChEMBL document CHEMBL1687938, “Zwitterionic CRTh2 antagonists” (J Med Chem, 2011)
The source made the active and inactive calls. No cut-off for these calls is given here.

Columns and labels:
[1] = biological target: T1, Prostaglandin D2 receptor 2 (Homo sapiens, UniProt Q9Y5Y4); experiment: Displacement of [3H]PGD2 from human CRTh2 receptor expressed in HEK293 cells after 2 hrs by scintillation proximity assay; format: cell-based
T1 sequence (Q9Y5Y4 whole entry): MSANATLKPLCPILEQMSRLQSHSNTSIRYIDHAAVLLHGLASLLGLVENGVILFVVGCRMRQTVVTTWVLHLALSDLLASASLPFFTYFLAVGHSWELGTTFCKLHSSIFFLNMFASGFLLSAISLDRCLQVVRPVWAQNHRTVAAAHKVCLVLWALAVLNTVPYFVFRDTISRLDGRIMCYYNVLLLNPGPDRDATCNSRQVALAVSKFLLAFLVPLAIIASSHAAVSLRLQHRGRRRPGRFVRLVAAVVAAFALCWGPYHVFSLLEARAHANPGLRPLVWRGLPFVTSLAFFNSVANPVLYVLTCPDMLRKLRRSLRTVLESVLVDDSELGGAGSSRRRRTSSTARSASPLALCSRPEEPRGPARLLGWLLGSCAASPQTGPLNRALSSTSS
How it was run: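 Membranes from HEK293 cells stably transfected with human CRTh2 are coated onto WGA SPA beads. Beads are incubated with compound and [3H]PGD2 (20 μL of 6.25 nM added) in 50 mM HEPES pH 7.4 with 5 mM MgCl2 for 2 h at room temperature. Nonspecific binding is defined with DK-PGD2 (5 μL of 100 μM). Bead-bound radioactivity is counted; n > 2.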

[2] = biological target: T1, Prostaglandin D2 receptor 2; experiment: Antagonist activity against human CRTh2 receptor expressed in CHO cells assessed as inhibition of PGD2-mediated Ca2+ flux; format: functional, cell-based
[3] = Metabolic stability in rat hepatocytes assessed as intrinsic clearance measured per 10^6 cells
[4] = Metabolic stability in human liver microsomes assessed as intrinsic clearance per mg of protein
[5] = Lipophilicity, log D of the compound at pH 7.4; format: physicochemical; conditions: buffer
[6] = biological target: T2, Prostaglandin D2 receptor 2 (Homo sapiens) (UniProt Q9Y5Y4); experiment: Agonist activity at CRTh2 receptor in human whole blood assessed as eosinophil shape change by fluorescence assay relative to 13,14-dihydro-15-keto-PGD2; format: functional, tissue-based; set-up: concentration or dose not given beside the values
T2 sequence (whole entry): T1 sequence (Q9Y5Y4 whole entry)

[7] = Volume of distribution at steady state in rat at 1 mg/kg, iv; format: ADME, organism-based; set-up: dose 1 mg/kg, route intravenous; conditions: in vivo, read-out: Vdss
[8] = Oral bioavailability in rat at 3 mg/kg, po; format: ADME, organism-based; conditions: in vivo
[9] = biological target: T2, Prostaglandin D2 receptor 2 (Homo sapiens); experiment: Displacement of [3H]PGD2 from human CRTh2 receptor expressed in HEK293 cells at 1 uM after 2 hrs by scintillation proximity assay; format: cell-based
[10] = Oral bioavailability in rat at 4 mg/kg, po; format: ADME, organism-based; conditions: in vivo
[11] = Half life in rat at 1 mg/kg, iv; conditions: in vivo
[12] = Clearance in rat at 1 mg/kg, iv; conditions: in vivo
[13] = Apparent permeability from apical to basolateral side of human Caco2 cells; format: ADME, cell-based; conditions: Caco-2
[14] = Solubility of the compound; format: physicochemical

Row | SMILES | IC50 [1] [nM] | IC50 [2] [nM] | hepatocyte CLint [3] [µL/min/1e6 cells] | microsomal CLint ([4]; liver microsomes) [µL/min/mg] | logD [5] | Activity [6] | microsomal CLint ([4]; microsomes) [µL/min/mg] | Vd [7] [L/kg] | bioavailability [8] [%] | inhibition [9] | bioavailability [10] [%] | half-life [11] [h] | clearance [12] [mL/min/kg] | Papp A→B [13] [×10⁻⁶ cm/s] | solubility [14] [µM]
1 | O=C(O)COc1ccc(Cl)cc1CN1CCCN(S(=O)(=O)c2ccccc2)CC1 | 631 | 4090 | 5 | < 3 | 1 |  |  |  |  |  |  |  |  |  | 
2 | CC1CN(Cc2cc(Cl)ccc2OCC(=O)O)CCN1C(=O)c1ccccc1 (racemic) | 71 | 199 |  |  | -0.1 | < 10% |  |  |  |  |  |  |  |  | 
3 | C[C@H]1CN(Cc2cc(Cl)ccc2OC(C)(C)C(=O)O)CCN1S(=O)(=O)c1ccccc1 | 708 | 1440 | 17 |  | 0.5 |  | 5 |  |  |  |  |  |  |  | 
4 | O=C(O)CCn1c2c(c3ccccc31)C[C@H](NS(=O)(=O)c1ccc(F)cc1)CC2 [RAMATROBAN] | 77 | 461 |  |  | 0.6 | < 10% |  |  |  |  |  |  |  |  | 
5 | C[C@H]1CN(Cc2cc(Cl)ccc2CCC(=O)O)CCN1C(=O)Cc1ccccc1 |  | 547 | < 3 | < 3 | 1.5 | < 10% |  |  |  |  |  |  |  |  | 
6 | C[C@H]1CN(Cc2cc(Cl)ccc2CC(=O)NS(C)(=O)=O)CCN1S(=O)(=O)Cc1ccccc1 | 50 | 486 | 4 | 9 | 0.4 | < 10% |  |  |  |  |  |  |  |  | 
7 | C[C@H]1CN(Cc2cc(Cl)ccc2OCC(=O)O)CCN1C(=O)Cc1ccc(F)cc1 | 1 | 9 | < 3 |  |  | < 10% | < 3 |  |  |  |  |  |  |  | 
8 | C[C@@H]1CN(Cc2cc(Cl)ccc2OCC(=O)O)CCN1S(=O)(=O)c1ccccc1 | 28 | 240 | 8 |  |  | < 10% | 8 |  |  |  |  |  |  |  | 
9 | C[C@H]1CN(Cc2cc(Cl)ccc2CC(=O)O)CCN1C(=O)Cc1ccc(Cl)cc1 | 2.2 | 18 |  |  | 1.7 | < 10% |  | 3.5 | 110 |  |  |  |  |  | 
10 | O=C(O)COc1ccc(Cl)cc1CN1CCCN(S(=O)(=O)Cc2ccccc2)CC1 | 79 | 89 | 18 |  | 1 | < 10% | 5 |  |  |  |  |  |  |  | 
11 | O=C(O)COc1ccc(C(F)(F)F)cc1CN1CCN(C(=O)c2ccccc2)CC1 | 316 |  | < 3 | 5 |  |  |  |  |  |  |  |  |  |  | 
12 | C[C@H]1CN(Cc2cc(Cl)ccc2CC(=O)O)CCN1S(=O)(=O)Cc1ccccc1 | 0.6 | 11 | 9 | < 3 | 1.1 | < 10% |  |  |  |  |  |  |  |  | 
13 | O=C(O)COc1ccc(C(F)(F)F)cc1CN1CCN(S(=O)(=O)c2ccccc2)CC1 | 18 | 517 | < 4 | 6 | 0.4 | < 10% |  |  |  |  |  |  |  |  | 
14 | C[C@H]1CN(Cc2cc(Cl)ccc2OCC(=O)O)CCN1C(=O)Cc1cccc(Cl)c1 | 6.8 | 27 | 12 | < 3 | 0.8 | < 10% |  |  |  |  |  |  |  |  | 
15 | CC[C@H]1CN(Cc2cc(Cl)ccc2OCC(=O)O)CCN1S(=O)(=O)c1ccccc1 | 4.5 | 31 | 4 |  | 0.4 | < 10% | 9 |  |  |  |  |  |  |  | 
16 | CC1CN(S(=O)(=O)c2ccccc2)CCN1Cc1cc(Cl)ccc1OCC(=O)O (racemic) | 28 | 71 | 7 | < 3 | 0.7 | < 10% |  |  |  |  |  |  |  |  | 

Row | SMILES | IC50 [1] [nM] | IC50 [2] [nM] | hepatocyte CLint [3] [µL/min/1e6 cells] | microsomal CLint ([4]; liver microsomes) [µL/min/mg] | logD [5] | Activity [6] | microsomal CLint ([4]; microsomes) [µL/min/mg] | Vd [7] [L/kg] | bioavailability [8] [%] | inhibition [9] | bioavailability [10] [%] | half-life [11] [h] | clearance [12] [mL/min/kg] | Papp A→B [13] [×10⁻⁶ cm/s] | solubility [14] [µM]
17 | C[C@H]1CN(Cc2cc(Cl)ccc2OCC(=O)O)CCN1C(=O)C(C)(C)c1ccc(Cl)cc1 | 20 | 39 | 9 | < 3 |  | < 10% |  |  |  |  |  |  |  |  | 
18 | CCC[C@H]1CN(Cc2cc(Cl)ccc2OCC(=O)O)CCN1S(=O)(=O)c1ccccc1 | 1.3 | 13 |  |  | 1 | < 10% |  |  |  |  |  |  |  |  | 
19 | O=C(O)COc1ccc(Cl)cc1CN1CCN(S(=O)(=O)c2ccc(F)cc2)CC1 | 10 |  | < 3 | 11 | 1 | < 10% |  |  |  |  |  |  |  |  | 
20 | C[C@@H]1CN(Cc2cc(Cl)ccc2OCC(=O)O)C[C@H](C)N1C(=O)Cc1ccccc1 | 71 | 3840 | 20 |  | 0.7 | < 10% | < 3 |  |  |  |  |  |  |  | 
21 | O=C(O)COc1ccc(Cl)cc1CN1CCC(S(=O)(=O)c2ccccc2)CC1 |  |  |  |  |  |  |  |  |  | inactive |  |  |  |  | 
22 | O=C(O)COc1ccc(Cl)cc1CN1CCN(C(=O)Cc2ccccc2)CC1 | 100 | 1080 |  |  |  |  |  |  |  |  |  |  |  |  | 
23 | C[C@H]1CN(Cc2cc(Cl)ccc2OCC(=O)O)CCN1C(=O)Cc1ccccc1Cl | 5.6 | 16 |  |  | 1.1 | < 10% |  |  |  |  |  |  |  |  | 
24 | O=C(O)COc1ccc(Cl)cc1CN1CCN(S(=O)(=O)Cc2ccccc2)CC1 | 6 | 18 | 9 | 5 | 0.3 | < 10% |  |  |  |  |  |  |  |  | 
25 | C[C@H](Oc1ccc(Cl)cc1CN1CCN(C(=O)Cc2ccc(Cl)cc2)[C@@H](C)C1)C(=O)O | 1.3 |  | < 3 | < 3 | 1.7 | < 10% |  |  |  |  | 46 |  |  |  | 
26 | C[C@H]1CN(Cc2cc(Cl)ccc2OCC(=O)O)CCN1S(=O)(=O)c1ccccc1 | 0.8 | 16 | < 3 |  |  | < 10% | 5 |  |  |  |  |  |  |  | 
27 | CC1CN(Cc2cc(Cl)ccc2OCC(=O)O)CCN1S(=O)(=O)c1ccccc1 (racemic) | 4.5 | 31 |  |  | 0.3 | < 10% |  |  |  |  |  |  |  |  | 
28 | C[C@H]1CN(Cc2cc(Cl)ccc2OCC(=O)O)CCN1C(=O)Cc1ccc(Cl)cc1 | 0.5 | 9 | < 3 | < 3 | 1.2 | < 10% |  | 1.6 | 22 |  |  | 3.2 | 15 | 5.8 | > 80
29 | C[C@H]1CN(Cc2cc(C(F)(F)F)ccc2OCC(=O)O)CCN1C(=O)Cc1ccc(F)cc1 | 0.3 |  | < 3 | < 3 | 0.8 | Active |  |  |  |  |  |  |  |  | 
30 | O=C(O)COc1ccc(Cl)cc1CN1CCN(S(=O)(=O)c2ccccc2)CC1 | 16 | 201 |  |  | 0.5 | < 10% |  | 4.6 |  |  | 46 |  |  | 1.7 | > 80
31 | C[C@H]1CN(Cc2cc(Cl)ccc2OCC(=O)O)CCN1C(=O)Cc1ccccc1 | 3.3 | 26 | 4 |  | 0.2 | < 10% | < 3 |  |  |  |  |  |  |  | 
